The target in assay [1] is T1, Vesicular acetylcholine transporter (Homo sapiens, UniProt Q16572).
T1 sequence (Q16572 whole entry): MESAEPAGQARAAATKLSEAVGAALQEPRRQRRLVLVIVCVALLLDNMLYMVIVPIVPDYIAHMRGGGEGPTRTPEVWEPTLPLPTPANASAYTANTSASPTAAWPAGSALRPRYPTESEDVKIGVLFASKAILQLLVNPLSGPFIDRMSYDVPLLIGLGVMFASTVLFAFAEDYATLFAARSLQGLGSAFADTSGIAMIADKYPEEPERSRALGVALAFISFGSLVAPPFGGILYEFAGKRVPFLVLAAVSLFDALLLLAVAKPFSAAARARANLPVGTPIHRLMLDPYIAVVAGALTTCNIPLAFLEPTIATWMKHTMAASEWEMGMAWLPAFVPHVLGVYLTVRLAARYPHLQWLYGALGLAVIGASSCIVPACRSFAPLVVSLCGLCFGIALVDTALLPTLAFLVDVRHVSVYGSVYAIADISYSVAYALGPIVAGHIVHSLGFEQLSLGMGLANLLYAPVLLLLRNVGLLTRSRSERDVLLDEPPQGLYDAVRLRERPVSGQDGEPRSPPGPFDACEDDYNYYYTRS
In words: Displacement of [3H]vesamicol from human vesicular acetylcholine transporter expressed in rat PC12 cells by liquid scintillation spectrometry. Type of assay: cell-based, PC-12. Background: In a radioligand displacement assay an active substance lowers the binding of a labelled ligand.

For assay [2], the target named is Sigma non-opioid intracellular receptor 1 (Cavia porcellus, UniProt Q60492). As to the kind of experiment: Displacement of [3H](+)-pentazocine from sigma1 receptor in guinea pig brain membrane by liquid scintillation counting. The assay is classed as cell membranes.
Assay [3] is described as follows: Displacement of [3H]DTG from sigma2 receptor in rat liver membrane. Type of assay: cell membranes. Put shortly:
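Rat liver membrane homogenate (~300 μg protein) incubated 2 h at room temperature with ~5 nM [3H]DTG plus 1 μM (+)-pentazocine to mask σ1 sites. Haloperidol 10 μM defines nonspecific binding. Filtered and counted.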

Assay [4] in a line: Selectivity ratio of Ki for human vesicular acetylcholine transporter to Ki for sigma1 receptor in guinea pig brain membrane. Type of assay: cell membranes.

As usually defined, the pKi is the negative decadic logarithm of the Ki, by convention in mol/L. Read a high pKi as a small Ki. What is called pKd is the Kd on a negative log10 scale, so that one unit is a factor of ten. Low values mean a large Kd, high ones a small Kd.

pKd, pKi: −log10 of the molar value.

Sequence of Sigma non-opioid intracellular receptor 1 (Q60492 whole entry): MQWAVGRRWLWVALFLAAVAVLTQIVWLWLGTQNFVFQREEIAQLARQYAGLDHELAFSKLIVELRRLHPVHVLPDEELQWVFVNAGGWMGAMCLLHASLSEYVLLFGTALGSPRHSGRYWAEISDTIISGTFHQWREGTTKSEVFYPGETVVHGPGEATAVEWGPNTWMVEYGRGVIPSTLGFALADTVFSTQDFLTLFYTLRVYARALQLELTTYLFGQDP

Consider `O[C@@H]1CCN(Cc2ccc(F)cc2)C[C@H]1N1CCC(c2ccccc2)CC1`, for which the negative-log Ki (pKi) in assay [1] was 9.66; in assay [2], 7.67; in assay [3], 7.44. Moreover, the Ratio Ki in assay [4] was determined as 98.
In turn, `NCC1(c2ccccc2)CCN([C@@H]2Cc3c(I)cccc3C[C@H]2O)CC1` gave a pKd in assay [1] of 8.52.
For the molecule `O[C@@H]1CC[C@H](OCc2ccc(F)cc2)C[C@H]1N1CCC(c2ccccc2)CC1`, the values for the pKi in assay [1], in assay [2] and in assay [3] were 7.97, 7.51 and 7.73, respectively.
Take `O[C@@H]1Cc2cccc(OCCCF)c2C[C@H]1N1CCC(c2ccccc2)CC1`: the pKi in assay [1] was 9.11.
On the same count and under the same terms, the same measure for `O[C@@H]1Cc2cccc(OC/C=C/I)c2C[C@H]1N1CCC(c2ccccc2)CC1`: 9.35.
Regarding `O[C@@H]1C[C@H](OCc2ccc(F)cc2)CC[C@H]1N1CCC(c2ccccc2)CC1`, the values for the pKi in assay [1], in assay [2] and in assay [3] were 6.48, 7.67 and 7.80, respectively.
Regarding `O=C(c1ccc(F)cc1)C1CCN([C@@H]2Cc3ccccc3C[C@H]2O)CC1` (racemic), the pKi in assay [3] was 6.60.

The values are drawn from ChEMBL document CHEMBL1140914, “Synthesis and in vitro and in vivo evaluation of 18F-labeled positron emission tomography (PET) ligands for imaging the vesicular acetylcholine transporter” (J Med Chem, 2009).
